# From ChEMBL document CHEMBL4265991
# B1: Inosine-5'-monophosphate dehydrogenase (Cryptococcus neoformans var. neoformans serotype D (strain JEC21 /ATCC MYA-565) (Filobasidiella neoformans)), Q5KP44 (protein)
# chain: MADTNPNAPPRSDSLLNPADALKYLEEYPRGDGLSLQELMDSRKNGGLTYNDFLVLPGHISFPASDVSLQSRATKNIVLNTPFLSSPMDTVTEDRMAIALALHGGLGIIHHNCSAEEQAAMVRRVKKYENGFITDPLCLGPDATVGDVLEIKAKFGFCGVPITETGAPNSKLLGIVTGRDVQFQDAETPIKSVMTTEVVTGSSPITLEKANSLLRETKKGKLPIVDSNGHLVSLVARSDLLKNQNYPYASKVPESKQLYCGAAIGTRPGDKDRLKLLAEAGLDVVVLDSSQGDSVYQIEFIKWIKQTYPKIEIIAGNVVTREQAAQLIAAGADGLRIGMGSGSICITQEVMAVGRPQGTAVYAVAEFASRFGIPCIADGGIGNIGHIAKALALGASAVMMGGLLAGTTESPGEYFYHEGKRVKVYRGMGSIEAMEHTQRGSASGKRSILNLDNAATARYFSEADAVKVAQGVSGDVADKGSINKFVPYLFTGLQHSFQDAGVKSVSELHSCARSGSLRFELRTASAQLEGGVHGLNSYTKRLFA
# What was measured:
# [1] = compound: COc1ccccc1-c1nnc(SC2=CS(=O)(=O)c3ccccc32)o1; test: (§1) Inhibition of recombinant Cryptococcus neoformans His-tagged IMPDH expressed in Escherichia coli BL21 (DE3) at 10 uM assessed as Kcat for substrate using IMP as fixed substrate at 500 uM and NAD as second substrate with varying concentrations of 31.25 to 1300 uM (reference value: 21.5 /s)
# Outline: (§2)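 Recombinant C. neoformans IMPDH, 100 nM final, reaction started by adding enzyme. NADH production monitored at 340 nm. Inhibitor series ran from 20 to 0.31 µM; MPA tested at 312 to 39 nM. Km and Vmax fitted to the Michaelis–Menten equation; inhibition type taken from shifts in Km and Vmax.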
# [2] = compound: O=S1(=O)C=C(Sc2nnc(-c3ccccc3)o2)c2ccccc21; test: as §1; outline: as §2
# [3] = compound: COc1ccccc1-c1nnc(SC2=CS(=O)(=O)c3ccccc32)o1; test: (§3) Inhibition of recombinant Cryptococcus neoformans His-tagged IMPDH expressed in Escherichia coli BL21 (DE3) at 10 uM assessed as Vmax for substrate using NAD as fixed substrate at 700 uM and IMP as second substrate with varying concentrations of 25 to 800 uM (reference value: 1.5 microM/min); outline: as §2
# [4] = compound: O=S1(=O)C=C(Sc2nnc(-c3ccccc3)o2)c2ccccc21; test: as §3; outline: as §2
# [5] = compound: COc1ccccc1-c1nnc(SC2=CS(=O)(=O)c3ccccc32)o1; test: (§4) Inhibition of recombinant Cryptococcus neoformans His-tagged IMPDH expressed in Escherichia coli BL21 (DE3) at 10 uM assessed as Km for substrate using NAD as fixed substrate at 700 uM and IMP as second substrate with varying concentrations of 25 to 800 uM (reference value: 257.5 +/- 23 microM); outline: as §2
# [6] = compound: O=S1(=O)C=C(Sc2nnc(-c3ccccc3)o2)c2ccccc21; test: as §4; outline: as §2
# [7] = compound: COc1ccccc1-c1nnc(SC2=CS(=O)(=O)c3ccccc32)o1; test: (§5) Inhibition of recombinant Cryptococcus neoformans His-tagged IMPDH expressed in Escherichia coli BL21 (DE3) at 10 uM assessed as Kcat for substrate using NAD as fixed substrate at 700 uM and IMP as second substrate with varying concentrations of 25 to 800 uM (reference value: 21.5 /s); outline: as §2
# [8] = compound: O=S1(=O)C=C(Sc2nnc(-c3ccccc3)o2)c2ccccc21; test: as §5; outline: as §2
# [9] = substrate: COc1c(C)c2c(c(O)c1C/C=C(\C)CCC(=O)O)C(=O)OC2; conditions: Cryptococcus neoformans; 0.078 uM
# [10] = substrate: COc1c(C)c2c(c(O)c1C/C=C(\C)CCC(=O)O)C(=O)OC2; conditions: Cryptococcus neoformans; 0.039 uM
# [11] = substrate: COc1c(C)c2c(c(O)c1C/C=C(\C)CCC(=O)O)C(=O)OC2; conditions: Cryptococcus neoformans; 0.039 uM; remark: listed apart in the source
# [12] = substrate: COc1c(C)c2c(c(O)c1C/C=C(\C)CCC(=O)O)C(=O)OC2; conditions: Cryptococcus neoformans; 0.039 uM; remark: listed apart in the source
# [13] = substrate: COc1c(C)c2c(c(O)c1C/C=C(\C)CCC(=O)O)C(=O)OC2; conditions: Cryptococcus neoformans; 0.039 uM; remark: listed apart in the source
# [14] = substrate: COc1c(C)c2c(c(O)c1C/C=C(\C)CCC(=O)O)C(=O)OC2; conditions: Cryptococcus neoformans; 0.039 uM; remark: listed apart in the source
# [15] = substrate: COc1c(C)c2c(c(O)c1C/C=C(\C)CCC(=O)O)C(=O)OC2; conditions: Cryptococcus neoformans; 0.039 uM; remark: listed apart in the source
# [16] = substrate: COc1c(C)c2c(c(O)c1C/C=C(\C)CCC(=O)O)C(=O)OC2; conditions: Cryptococcus neoformans; 0.078 uM; remark: listed apart in the source
# [17] = substrate: COc1c(C)c2c(c(O)c1C/C=C(\C)CCC(=O)O)C(=O)OC2; conditions: Cryptococcus neoformans; 0.078 uM; remark: listed apart in the source
# [18] = substrate: COc1c(C)c2c(c(O)c1C/C=C(\C)CCC(=O)O)C(=O)OC2; conditions: Cryptococcus neoformans; 0.078 uM; remark: listed apart in the source
# [19] = substrate: COc1c(C)c2c(c(O)c1C/C=C(\C)CCC(=O)O)C(=O)OC2; conditions: Cryptococcus neoformans; 0.078 uM; remark: listed apart in the source
# [20] = substrate: COc1c(C)c2c(c(O)c1C/C=C(\C)CCC(=O)O)C(=O)OC2; conditions: Cryptococcus neoformans; 0.078 uM; remark: listed apart in the source
# [21] = substrate: COc1c(C)c2c(c(O)c1C/C=C(\C)CCC(=O)O)C(=O)OC2; conditions: Cryptococcus neoformans; 0.156 uM
# [22] = substrate: COc1c(C)c2c(c(O)c1C/C=C(\C)CCC(=O)O)C(=O)OC2; conditions: Cryptococcus neoformans; 0.156 uM; remark: listed apart in the source
# [23] = substrate: COc1c(C)c2c(c(O)c1C/C=C(\C)CCC(=O)O)C(=O)OC2; conditions: Cryptococcus neoformans; 0.156 uM; remark: listed apart in the source
# [24] = substrate: COc1c(C)c2c(c(O)c1C/C=C(\C)CCC(=O)O)C(=O)OC2; conditions: Cryptococcus neoformans; 0.156 uM; remark: listed apart in the source
# [25] = substrate: COc1c(C)c2c(c(O)c1C/C=C(\C)CCC(=O)O)C(=O)OC2; conditions: Cryptococcus neoformans; 0.156 uM; remark: listed apart in the source
# [26] = substrate: COc1c(C)c2c(c(O)c1C/C=C(\C)CCC(=O)O)C(=O)OC2; conditions: Cryptococcus neoformans; 0.156 uM; remark: listed apart in the source
# [27] = compound: O=S1(=O)C=C(Sc2nnc(-c3ccccc3)o2)c2ccccc21; test: Inhibition of recombinant Cryptococcus neoformans His-tagged IMPDH expressed in Escherichia coli BL21 (DE3) at 0.3 uM assessed as Kcat for substrate using IMP as fixed substrate at 500 uM and NAD as second substrate with varying concentrations of 31.25 to 1300 uM (reference value: 1.5 /s)
protein,measurement,setting,value
B1,kcat,[1],1 s⁻¹
same,kcat,[2],1 s⁻¹
same,Vmax,[3],0.7 µM/min
same,Vmax,[4],0.6 µM/min
same,Km,[5],258 µM
same,Km,[6],316 µM
same,kcat,[7],0.7 s⁻¹
same,kcat,[8],0.6 s⁻¹
same,Vmax,[9],0.6 µM/min
same,Vmax,[10],1.1 µM/min
same,Km,[11],200 µM
same,kcat,[12],1.1 s⁻¹
same,Vmax,[13],0.9 µM/min
same,Km,[14],64 µM
same,kcat,[15],0.9 s⁻¹
same,Km,[16],137 µM
same,kcat,[17],0.6 s⁻¹
same,Vmax,[18],0.6 µM/min
same,Km,[19],53 µM
same,kcat,[20],0.6 s⁻¹
same,Vmax,[21],0.26 µM/min
same,Km,[22],37 µM
same,kcat,[23],0.25 s⁻¹
same,Vmax,[24],0.3 µM/min
same,Km,[25],32 µM
same,kcat,[26],0.3 s⁻¹
same,kcat,[27],1.5 s⁻¹
